Assay results: ChEMBL document CHEMBL4428039, “Anticancer properties of new synthetic hybrid molecules combining naphtho[2,3-b]furan-4,9-dione or benzo[f]indole-4,9-dione motif with phosphonate subunit” (Eur J Med Chem, 2016)
Activity calls are given as the source filed them. The rule behind the calls is not given here.

Key:
HL-60 [1] = assay: Cytotoxicity against human HL60 cells assessed as inhibition of metabolic activity after 48 hrs by MTT assay; format: functional, cell-based; details: HL-60, 48 h
Procedure, shortened: (§1)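 Exponentially growing cells seeded in 96-well plates and grown 24 h. Compounds in DMSO, diluted in medium (final DMSO <0.1%), added at 10^-7 to 10^-3 M for 48 h. MTT (5 mg/mL in PBS) then added for 2 h. Formazan dissolved in DMSO and read at 560 nm against untreated cells. IC50 taken from concentration–response curves; mean ± SD of ≥3 experiments.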

[2] = Selectivity index, ratio of IC50 for human MCF10A cells to IC50 for human MCF7 cells; format: toxicity; details: MCF10A cells versus MCF7 cells, read-out: Ratio IC50
NALM-6 = assay: Cytotoxicity against human NALM6 cells assessed as inhibition of metabolic activity after 48 hrs by MTT assay; format: functional, cell-based; details: NALM-6, 48 h; procedure, shortened: as §1
MCF7 [3] = assay: Cytotoxicity against human MCF7 cells assessed as inhibition of metabolic activity after 48 hrs by MTT assay; format: functional, cell-based; details: MCF7, 48 h; procedure, shortened: as §1
HUVEC = assay: Cytotoxicity against HUVEC assessed as inhibition of metabolic activity after 48 hrs by MTT assay; format: ADME, cell-based; details: Homo sapiens; procedure, shortened: as §1
MCF-10A = assay: Cytotoxicity against human MCF10A cells assessed as inhibition of metabolic activity after 48 hrs by MTT assay; format: ADME, cell-based; procedure, shortened: as §1
HL-60 [4] = assay: Induction of apoptosis in human HL60 cells assessed as early apoptotic cells at 7.27 +/- 0.08 uM after 24 hrs by Annexin V-APC/propidium iodide staining based flow cytometry (reference value: 3.4%); format: functional
MCF7 [5] = assay: Induction of apoptosis in human MCF7 cells assessed as increase in cleaved PARP positive cells at 3.4 +/- 0.15 uM after 24 hrs by DAPI staining based flow cytometry relative to control; format: functional, cell-based
HL-60 [6] = assay: Cytotoxicity against human HL60 cells assessed as inhibition of metabolic activity after 24 hrs by MTT assay; format: functional, cell-based; details: HL-60, 24 h
Procedure, shortened: (§2)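 MTT assay on HL-60 or MCF-7 cells seeded and grown 24 h, then treated 24 h over 10^-7 to 10^-3 M (final DMSO <0.1%). MTT (5 mg/mL in PBS) added for 2 h. Formazan dissolved in DMSO and read at 560 nm against untreated cells. IC50 derived from concentration–response curves of ≥3 experiments.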

HL-60 [7] = assay: Induction of transmembrane potential depolarization in human HL60 cells at 7.27 +/- 0.08 uM after 24 hrs by JC-10 staining based flow cytometry (reference value: 15.9%); format: functional
MCF7 [8] = assay: Cell cycle arrest in human MCF7 cells assessed as accumulation at S phase at 3.4 +/- 0.15 uM after 24 hrs by DAPI staining based flow cytometry (reference value: 22%); format: functional
MCF7 [9] = assay: Induction of ROS generation in human MCF7 cells at 3.4 +/- 0.15 uM after 24 hrs by Cellrox Green staining based flow cytometry relative to control; format: functional
HL-60 [10] = assay: Induction of apoptosis in human HL60 cells assessed as necrotic cells at 7.27 +/- 0.08 uM after 24 hrs by Annexin V-APC/propidium iodide staining based flow cytometry (reference value: 0.1%); format: functional
HL-60 [11] = assay: Cell cycle arrest in human HL60 cells assessed as accumulation at G0/G1 phase at 7.27 +/- 0.08 uM after 24 hrs by DAPI staining based flow cytometry (reference value: 39.5%); format: functional
HL-60 [12] = assay: Induction of DNA damage in human HL60 cells assessed as increase in H2AX phosphorylation at S139 residue at 7.27 +/- 0.08 uM after 24 hrs by DAPI staining based flow cytometry relative to control; format: functional
MCF7 [13] = assay: Induction of transmembrane potential depolarization in human MCF7 cells at 3.4 +/- 0.15 uM after 24 hrs by JC-10 staining based flow cytometry (reference value: 18.2%); format: functional
HL-60 [14] = assay: Inhibition of cell proliferation in human HL60 cells assessed as reduction in BrdU incorporation at 7.27 +/- 0.08 uM after 24 hrs by DAPI staining based flow cytometry relative to control; format: functional
HL-60 [15] = assay: Induction of apoptosis in human HL60 cells assessed as increase in cleaved PARP positive cells at 7.27 +/- 0.08 uM after 24 hrs by DAPI staining based flow cytometry (reference value: 1.2 +/- 0.2%); format: functional
MCF7 [16] = assay: Cell cycle arrest in human MCF7 cells assessed as accumulation at G0/G1 phase at 3.4 +/- 0.15 uM after 24 hrs by DAPI staining based flow cytometry (reference value: 55%); format: functional
HL-60 [17] = assay: Cell cycle arrest in human HL60 cells assessed as accumulation at subG0/G1 phase at 7.27 +/- 0.08 uM after 24 hrs by DAPI staining based flow cytometry (reference value: 3.1%); format: functional
HL-60 [18] = assay: Induction of ROS generation in human HL60 cells at 7.27 +/- 0.08 uM after 24 hrs by Cellrox Green staining based flow cytometry relative to control; format: functional
HL-60 [19] = assay: Cell cycle arrest in human HL60 cells assessed as accumulation at G2/M phase at 7.27 +/- 0.08 uM after 24 hrs by DAPI staining based flow cytometry (reference value: 31.2%); format: functional
MCF7 [20] = assay: Cytotoxicity against human MCF7 cells assessed as inhibition of metabolic activity after 24 hrs by MTT assay; format: functional, cell-based; details: MCF7, 24 h; procedure, shortened: as §2
MCF7 [21] = assay: Induction of apoptosis in human MCF7 cells assessed as early apoptotic cells at 3.4 +/- 0.15 uM after 24 hrs by Annexin V-APC/propidium iodide staining based flow cytometry (reference value: 5.9%); format: functional
HL-60 [22] = assay: Cell cycle arrest in human HL60 cells assessed as accumulation at S phase at 7.27 +/- 0.08 uM after 24 hrs by DAPI staining based flow cytometry (reference value: 26.1%); format: functional
HL-60 [23] = assay: Induction of apoptosis in human HL60 cells assessed as late apoptotic cells at 7.27 +/- 0.08 uM after 24 hrs by Annexin V-APC/propidium iodide staining based flow cytometry (reference value: 2.7%); format: functional
MCF7 [24] = assay: Cell cycle arrest in human MCF7 cells assessed as accumulation at G2/M phase at 3.4 +/- 0.15 uM after 24 hrs by DAPI staining based flow cytometry (reference value: 23%); format: functional
MCF7 [25] = assay: Induction of DNA damage in human MCF7 cells assessed as increase in H2AX phosphorylation at S139 residue at 3.4 +/- 0.15 uM after 24 hrs by DAPI staining based flow cytometry relative to control; format: functional
MCF7 [26] = assay: Inhibition of cell proliferation in human MCF7 cells assessed as reduction in BrdU incorporation at 3.4 +/- 0.15 uM after 24 hrs by DAPI staining based flow cytometry relative to control; format: functional
MCF7 [27] = assay: Induction of apoptosis in human MCF7 cells assessed as late apoptotic cells at 3.4 +/- 0.15 uM after 24 hrs by Annexin V-APC/propidium iodide staining based flow cytometry (reference value: 6.1%); format: functional
MCF7 [28] = assay: Induction of apoptosis in human MCF7 cells assessed as necrotic cells at 3.4 +/- 0.15 uM after 24 hrs by Annexin V-APC/propidium iodide staining based flow cytometry (reference value: 1.9%); format: functional
MCF7 [29] = assay: Induction of apoptosis in human MCF7 cells assessed as viable cells at 3.4 +/- 0.15 uM after 24 hrs by Annexin V-APC/propidium iodide staining based flow cytometry (reference value: 86.1%); format: functional

CCOP(=O)(OCC)c1c(-c2ccc(Cl)cc2Cl)oc2c1C(=O)c1ccccc1C2=O
IC50 (HL-60 [1]): 5.44 µM
selectivity ratio [2]: 4
IC50 (NALM-6): 4.82 µM
IC50 (MCF7 [3]): 2.9 µM
IC50 (HUVEC): 4.06 µM
IC50 (MCF-10A): 11.3 µM

CCOP(=O)(OCC)c1c2c(n(C)c1O)C(=O)c1ccccc1C2=O
IC50 (HL-60 [1]): 59.7 µM
IC50 (NALM-6): 61.7 µM
IC50 (MCF7 [3]): 50 µM

CCOP(=O)(O)c1c(-c2ccccc2Cl)oc2c1C(=O)c1ccccc1C2=O
IC50 (HL-60 [1]): 487 µM
IC50 (NALM-6): 479 µM
IC50 (MCF7 [3]): 150 µM

CCOP(=O)(OCC)c1c(-c2cccnc2Cl)oc2c1C(=O)c1ccccc1C2=O
IC50 (HL-60 [1]): 8.66 µM
IC50 (NALM-6): 6.65 µM
IC50 (MCF7 [3]): 2.55 µM

CCCn1c(O)c(P(=O)(OCC)OCC)c2c1C(=O)c1ccccc1C2=O
IC50 (HL-60 [1]): 56.2 µM
IC50 (NALM-6): 60 µM
IC50 (MCF7 [3]): 43.9 µM

CCOP(=O)(OCC)c1c(-c2ccccc2Cl)oc2c1C(=O)c1ccccc1C2=O
IC50 (HL-60 [1]): 6.35 µM
Activity (HL-60 [4]): 4.8%
Activity (MCF7 [5]): inactive
IC50 (HL-60 [6]): 7.27 µM
Activity (HL-60 [7]): 44%
Activity (MCF7 [8]): 22.4%
fold change (FC) (MCF7 [9]): 10
selectivity ratio [2]: 4
Activity (HL-60 [10]): 2.7%
IC50 (NALM-6): 5.07 µM
Activity (HL-60 [11]): 33.5%
Activity (HL-60 [12]): 40.7%
Activity (MCF7 [13]): 50 - 50.1%
IC50 (MCF7 [3]): 2.34 µM
inhibition (INH) (HL-60 [14]): 91%
Activity (HL-60 [15]): <=82.8%
IC50 (HUVEC): 3.73 µM
Activity (MCF7 [16]): 62%
Activity (HL-60 [17]): 8.2%
fold change (FC) (HL-60 [18]): 10
Activity (HL-60 [19]): 26.1%
IC50 (MCF7 [20]): 3.4 µM
Activity (MCF7 [21]): 3%
Activity (HL-60 [22]): 36.1%
Activity (HL-60 [23]): 27.8%
IC50 (MCF-10A): 10 µM
Activity (MCF7 [24]): 16.4%
Activity (MCF7 [25]): 11.03%
inhibition (INH) (MCF7 [26]): 34%
Activity (MCF7 [27]): 19%
Activity (MCF7 [28]): 5.6%
Activity (MCF7 [29]): 72.4%

CCOP(=O)(OCC)c1c(-c2ccccc2)oc2c1C(=O)c1ccccc1C2=O
IC50 (HL-60 [1]): 6.01 µM
IC50 (NALM-6): 6.06 µM
IC50 (MCF7 [3]): 2.4 µM
